According to ChEMBL document CHEMBL4765226, “Identification of a Human Toll-Like Receptor (TLR) 8-Specific Agonist and a Functional Pan-TLR Inhibitor in 2-Aminoimidazoles” (J Med Chem, 2016):
Activity calls are given as the source filed them. The calls are words filed in the database; no cut-off is given here.

Experiments:
[1] = target: T1, Toll-like receptor 8 (Homo sapiens) (UniProt Q9NR97); assay: Agonist activity at TLR8 in human polymorphonuclear leucocyte cells assessed as induction of NF-kappaB phosphorylation at p65 subunit measured after 15 mins in presence of 10% FBS by Alexa fluor 647 dye based flow cytometry analysis; assay type: tissue-based; settings: in the assay text read “PE-Cy7 dye” for “Alexa fluor 647 dye”
T1 sequence (whole entry): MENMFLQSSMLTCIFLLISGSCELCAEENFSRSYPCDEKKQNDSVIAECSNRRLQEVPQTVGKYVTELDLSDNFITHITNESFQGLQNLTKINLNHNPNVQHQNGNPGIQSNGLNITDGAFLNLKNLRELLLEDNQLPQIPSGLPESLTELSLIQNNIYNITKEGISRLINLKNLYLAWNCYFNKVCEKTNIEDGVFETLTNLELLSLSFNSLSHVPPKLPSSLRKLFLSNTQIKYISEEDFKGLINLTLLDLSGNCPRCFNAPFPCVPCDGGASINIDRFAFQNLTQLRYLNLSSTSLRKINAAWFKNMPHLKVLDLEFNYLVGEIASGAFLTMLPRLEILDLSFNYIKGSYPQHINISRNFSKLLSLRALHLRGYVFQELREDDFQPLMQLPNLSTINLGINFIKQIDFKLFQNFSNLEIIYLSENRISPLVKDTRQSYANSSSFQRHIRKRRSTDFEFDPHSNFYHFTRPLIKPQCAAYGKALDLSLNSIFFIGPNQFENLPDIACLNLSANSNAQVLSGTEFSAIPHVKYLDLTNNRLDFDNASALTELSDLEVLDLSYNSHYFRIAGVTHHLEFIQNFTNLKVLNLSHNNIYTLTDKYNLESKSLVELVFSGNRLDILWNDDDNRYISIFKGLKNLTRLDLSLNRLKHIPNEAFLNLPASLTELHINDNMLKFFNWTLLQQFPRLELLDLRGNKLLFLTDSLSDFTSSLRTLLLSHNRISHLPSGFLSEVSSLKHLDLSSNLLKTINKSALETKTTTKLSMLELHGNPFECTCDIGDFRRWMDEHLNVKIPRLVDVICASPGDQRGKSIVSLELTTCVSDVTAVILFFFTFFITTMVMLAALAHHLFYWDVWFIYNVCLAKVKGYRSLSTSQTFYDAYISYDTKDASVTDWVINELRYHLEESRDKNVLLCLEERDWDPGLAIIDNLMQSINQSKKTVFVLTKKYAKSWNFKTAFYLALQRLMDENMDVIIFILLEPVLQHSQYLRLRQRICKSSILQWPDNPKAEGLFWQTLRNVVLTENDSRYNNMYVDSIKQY
Procedure, shortened: (§1)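 Whole human blood with anticoagulant was added to serial compound dilutions in RPMI with 10% FBS and held at 37 °C for 15 min. Samples were lysed and fixed three times, permeabilized in ice-cold methanol for 30 min, then stained on ice for 60 min with anti-NF-κB p65-PECy7, p38MAPK-PE and ERK1/2-AlexaFluor 647. Flow cytometry acquired 100,000 gated events; monocytes and polymorphonuclear cells were gated.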

[2] = target: T2, Toll-like receptor 7 (Homo sapiens) (UniProt Q9NYK1); assay: Agonist activity at human TLR7 stably expressed in HEK293 cells cotransfected with secreted alkaline phosphatase assessed as induction of NFkappaB activation by quanti-blue SEAP reporter gene based spectrophotometric method; assay type: cell-based
T2 sequence (whole entry): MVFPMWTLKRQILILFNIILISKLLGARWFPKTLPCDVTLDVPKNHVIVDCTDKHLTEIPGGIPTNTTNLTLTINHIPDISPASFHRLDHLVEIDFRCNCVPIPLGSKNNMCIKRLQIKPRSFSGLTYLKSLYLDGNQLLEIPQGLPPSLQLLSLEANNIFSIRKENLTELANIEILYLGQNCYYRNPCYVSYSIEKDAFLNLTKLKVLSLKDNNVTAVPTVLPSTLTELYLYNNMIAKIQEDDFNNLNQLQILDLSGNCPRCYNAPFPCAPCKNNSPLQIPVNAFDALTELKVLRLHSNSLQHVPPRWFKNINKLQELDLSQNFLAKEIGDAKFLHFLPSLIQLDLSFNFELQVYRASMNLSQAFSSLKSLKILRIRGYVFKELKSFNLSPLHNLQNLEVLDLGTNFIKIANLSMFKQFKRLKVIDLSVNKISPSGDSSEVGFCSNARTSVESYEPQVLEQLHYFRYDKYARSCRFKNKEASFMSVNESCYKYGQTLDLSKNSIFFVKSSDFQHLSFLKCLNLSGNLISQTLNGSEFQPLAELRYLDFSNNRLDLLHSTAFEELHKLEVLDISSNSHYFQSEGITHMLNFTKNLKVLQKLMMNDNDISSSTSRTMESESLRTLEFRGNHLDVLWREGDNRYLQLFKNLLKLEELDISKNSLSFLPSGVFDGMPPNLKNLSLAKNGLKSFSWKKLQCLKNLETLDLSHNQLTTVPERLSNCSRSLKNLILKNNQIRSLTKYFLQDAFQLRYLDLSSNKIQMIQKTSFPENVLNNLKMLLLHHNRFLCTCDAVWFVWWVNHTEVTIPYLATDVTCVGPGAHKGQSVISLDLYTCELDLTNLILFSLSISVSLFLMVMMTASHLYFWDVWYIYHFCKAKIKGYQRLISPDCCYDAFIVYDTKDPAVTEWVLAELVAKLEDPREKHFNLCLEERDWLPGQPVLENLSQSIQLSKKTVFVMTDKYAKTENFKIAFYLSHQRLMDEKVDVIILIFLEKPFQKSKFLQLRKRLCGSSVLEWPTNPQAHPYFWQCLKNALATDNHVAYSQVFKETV
Procedure, shortened: (§2)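 HEK293 cells stably co-transfected with the matching human TLR (2, 3, 4, 5, 7, 8 or 9) and NF-κB/AP-1-driven secreted alkaline phosphatase were kept in selection medium. About 10^5 cells/ml were incubated with graded concentrations of stimulus. sAP was read at 620 nm with a chromogen in detection medium. EC50 came from four-parameter logistic fits on quadruplicates.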

[3] = target: T1, Toll-like receptor 8 (Homo sapiens); assay: Agonist activity at TLR8 in human PBMC cells assessed as induction of IFNgamma production incubated for 16 hrs by immunoassay; assay type: cell-based; settings: filed as agonist
Procedure, shortened: (§3)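 Fresh human PBMCs isolated from venous blood, plated at 10^5 cells in 100 µL per well and stimulated for 16 h with graded concentrations of compound. Supernatants were collected by centrifugation and assayed in duplicate with a multiplexed cytokine/chemokine magnetic bead array.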

Toll-like receptor 2 = Toll-like receptor 2 (Homo sapiens, UniProt O60603); assay: Agonist activity at human TLR2 stably expressed in HEK293 cells cotransfected with secreted alkaline phosphatase assessed as induction of NFkappaB activation by quanti-blue SEAP reporter gene based spectrophotometric method; assay type: cell-based; procedure, shortened: as §2
Toll-like receptor 2, sequence (O60603 whole entry): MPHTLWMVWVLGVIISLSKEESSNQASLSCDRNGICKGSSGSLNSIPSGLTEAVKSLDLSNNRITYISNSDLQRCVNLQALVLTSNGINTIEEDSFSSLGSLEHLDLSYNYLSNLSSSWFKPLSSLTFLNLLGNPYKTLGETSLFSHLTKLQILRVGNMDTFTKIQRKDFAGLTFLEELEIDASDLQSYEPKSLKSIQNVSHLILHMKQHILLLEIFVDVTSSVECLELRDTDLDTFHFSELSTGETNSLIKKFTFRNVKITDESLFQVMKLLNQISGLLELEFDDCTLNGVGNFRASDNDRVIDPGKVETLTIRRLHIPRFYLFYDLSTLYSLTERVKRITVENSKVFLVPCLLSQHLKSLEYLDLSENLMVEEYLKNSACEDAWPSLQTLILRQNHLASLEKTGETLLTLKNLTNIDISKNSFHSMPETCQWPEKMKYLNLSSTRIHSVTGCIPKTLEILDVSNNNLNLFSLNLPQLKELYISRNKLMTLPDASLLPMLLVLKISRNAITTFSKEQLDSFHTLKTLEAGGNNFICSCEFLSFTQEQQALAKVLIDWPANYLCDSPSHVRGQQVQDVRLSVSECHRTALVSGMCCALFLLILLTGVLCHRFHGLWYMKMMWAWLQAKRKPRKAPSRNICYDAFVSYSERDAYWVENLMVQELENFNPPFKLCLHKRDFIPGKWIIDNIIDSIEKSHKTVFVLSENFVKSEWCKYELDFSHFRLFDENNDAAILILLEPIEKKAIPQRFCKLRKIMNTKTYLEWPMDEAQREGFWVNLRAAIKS

[4] = target: T1, Toll-like receptor 8 (Homo sapiens); assay: Agonist activity at TLR8 in human PBMC cells assessed as induction of MIP-1beta production incubated for 16 hrs by immunoassay; assay type: cell-based; settings: filed as agonist; procedure, shortened: as §3
[5] = target: T1, Toll-like receptor 8 (Homo sapiens); assay: Agonist activity at TLR8 in human monocytes assessed as induction of NF-kappaB phosphorylation at p65 subunit measured after 15 mins in presence of 10% FBS by Alexa fluor 647 dye based flow cytometry analysis; assay type: cell-based; settings: Monocyte, in the assay text read “PE-Cy7 dye” for “Alexa fluor 647 dye”; procedure, shortened: as §1
[6] = target: Toll-like receptor 3 (Homo sapiens) (UniProt O15455); assay: Agonist activity at human TLR3 stably expressed in HEK293 cells cotransfected with secreted alkaline phosphatase assessed as induction of NFkappaB activation by quanti-blue SEAP reporter gene based spectrophotometric method; assay type: cell-based; procedure, shortened: as §2
Toll-like receptor 3 (Homo sapiens), sequence (O15455 whole entry): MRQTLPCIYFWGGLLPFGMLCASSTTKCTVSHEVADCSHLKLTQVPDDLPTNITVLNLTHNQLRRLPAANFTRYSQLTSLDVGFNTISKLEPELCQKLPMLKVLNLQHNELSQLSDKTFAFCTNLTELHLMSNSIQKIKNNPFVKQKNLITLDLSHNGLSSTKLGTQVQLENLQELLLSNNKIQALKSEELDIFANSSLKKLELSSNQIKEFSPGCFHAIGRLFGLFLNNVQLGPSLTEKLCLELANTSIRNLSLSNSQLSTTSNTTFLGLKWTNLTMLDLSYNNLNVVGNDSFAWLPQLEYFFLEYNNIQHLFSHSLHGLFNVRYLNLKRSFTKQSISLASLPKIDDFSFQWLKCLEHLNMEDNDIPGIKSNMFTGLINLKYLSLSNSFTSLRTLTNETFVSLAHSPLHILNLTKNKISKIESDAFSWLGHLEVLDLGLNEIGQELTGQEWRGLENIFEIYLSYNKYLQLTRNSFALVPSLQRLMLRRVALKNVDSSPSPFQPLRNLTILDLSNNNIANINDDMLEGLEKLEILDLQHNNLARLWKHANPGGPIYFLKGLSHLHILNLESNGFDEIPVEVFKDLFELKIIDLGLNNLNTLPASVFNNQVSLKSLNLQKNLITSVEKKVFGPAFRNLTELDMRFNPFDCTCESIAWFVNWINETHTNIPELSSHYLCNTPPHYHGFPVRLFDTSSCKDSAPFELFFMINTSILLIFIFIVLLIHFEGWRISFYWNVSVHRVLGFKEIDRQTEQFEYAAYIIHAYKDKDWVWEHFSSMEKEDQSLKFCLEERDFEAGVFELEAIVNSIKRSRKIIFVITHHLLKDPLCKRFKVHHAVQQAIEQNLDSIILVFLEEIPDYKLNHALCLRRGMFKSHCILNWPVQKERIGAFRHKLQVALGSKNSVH

SMILES	Activity [1]	Activity [2]	Activity [3]	Activity (Toll-like receptor 2)	Activity [4]	Activity [5]	Activity [6]
CCCCCn1cc(-c2ccccc2)nc1N	inactive	inactive	Active	inactive	Active	inactive	inactive
CCCCCn1cc(-c2ccc(F)cc2)nc1N	inactive	inactive	Active	inactive	Dose-dependent effect	inactive	inactive
